Screening data from PubChem BioAssay.
This is one part of a sample in which hits are shown more often than they occur.
INS-1E rescue: rescue of cytokine-induced death in INS-1E beta cells. INS-1E cytokine-induced death, ATP luminescence, 48 h; normalised: neutral wells 0, positive control 100. protection from cytokine-induced ATP loss, % at 10 µM. 20,000 tested, 0.1% active. AID 488910;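 active = mean replicate protection from cytokine-induced ATP loss at least 50% and at least 75% of replicates each reaching 50%; inconclusive = meets only one of the two criteria, mean or replicate share; inactive = fails both the mean and replicate share criteria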
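assay system = INS-1E rat insulinoma cells | amount = 8000 cells per well | medium = phenol-red-free RPMI with 5% fetal bovine serum | doses = one compound concentration, pin transfer | timing = 48 h cytokine plus compound treatment, 10 min reagent incubation | also added = IL-1β, TNF-α and IFN-γ cytokine mix | signal = CellTiter-Glo luminescence measuring cellular ATP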
T cruzi HTS: intracellular Trypanosoma cruzi inhibition; intracellular Trypanosoma cruzi in host cells, plate reader; activity score (inhibition), % at 5.01 µM; 22,000 tested, 4.9% active; in the data active = activity score above about 55%; inconclusive = no clear call, values can overlap the other calls;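 also: parasites and compound incubated about four days before reading; 0% = median of neutral control wells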
YB-1 expression: YB-1 expression inhibition; AID 434959; 30,000 tested, 0.37% active; U2OS, qRT-PCR YB-1 vs CDIP delta delta Cp, 16 h; stronger effect = higher value; zero = DMSO, each unit about twofold; delta delta Cp (YB-1 minus CDIP) (test concentration not listed);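 active = delta delta Cp rounded down to an integer at or above 3, about 3 SD of DMSO wells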;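 also: higher means less YB-1 transcript or more CDIP transcript relative to DMSO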
An asterisk follows results filed as active; ? = inconclusive; · = no result given.

SMILES	INS-1E rescue	T cruzi HTS	YB-1 expression
C[C@@H]1CN([C@H](C)CO)C(=O)c2cc(NC(=O)Nc3ccc(C(F)(F)F)cc3)ccc2O[C@@H]1CN(C)S(=O)(=O)c1ccccc1	-1	11	0.17
C[C@H]1CN([C@@H](C)CO)C(=O)c2cccc(NC(=O)c3ccncc3)c2O[C@H]1CN(C)Cc1ccc(-c2ccccc2)cc1	-10	72*	0.16
C[C@H](CO)N1C[C@H](C)[C@H](CN(C)S(=O)(=O)c2ccc(Cl)cc2)Oc2ccc(NC(=O)Nc3ccc(C(F)(F)F)cc3)cc2CC1=O	-9	63*	0.63
C[C@@H]1CCCCO[C@@H](CN(C)Cc2ccc(C(F)(F)F)cc2)[C@@H](C)CN([C@H](C)CO)C(=O)c2cc(NC(=O)c3ccccc3)ccc2O1	-11	63*	-0.45
Cc1cc2nnc(SCC(=O)c3cc(C)n(Cc4ccccc4)c3C)n2c2ccccc12	·	·	0.33
C[C@H]1CN([C@@H](C)CO)C(=O)c2cccc(NC(=O)c3ccc(-c4nccs4)cc3)c2O[C@H]1CN(C)Cc1ccc(Oc2ccccc2)cc1	-24	41	0.19
C[C@@H]1CN([C@H](C)CO)C(=O)Cc2cc(NC(=O)Cc3cn(C)c4ccccc34)ccc2O[C@@H]1CN(C)Cc1ccc(C(=O)O)cc1	2	-5	0.069
O=C1C=CC(O)(/C=C/C(=O)O[C@@H]2[C@@H](O)[C@H](Oc3ccc(O)cc3)O[C@H](CO)[C@H]2O)C=C1	·	·	0.15
Cc1ccc(S(=O)(=O)Nc2ccc3c(c2)CC(=O)N([C@H](C)CO)C[C@@H](C)[C@@H](CN(C)Cc2ccc(C(=O)O)cc2)O3)cc1	-6	-2	-0.086
C[C@@H]1CN([C@@H](C)CO)C(=O)Cc2cc(NC(=O)Nc3cccc4ccccc34)ccc2O[C@@H]1CN(C)Cc1ccc2c(c1)OCO2	-16	53	0.0088
Cc1noc(C)c1S(=O)(=O)Nc1ccc2c(c1)CC(=O)N([C@H](C)CO)C[C@@H](C)[C@@H](CN(C)Cc1ccc(-c3ccccc3)cc1)O2	-21	60*	-0.11
C[C@@H]1CCCCO[C@H](CN(C)Cc2ccncc2)[C@@H](C)CN([C@H](C)CO)C(=O)c2cc(NC(=O)Nc3ccc(C(F)(F)F)cc3)ccc2O1	-11	38	-0.22
C[C@@H]1CCCCO[C@H](CN(C)CC2CCCCC2)[C@@H](C)CN([C@H](C)CO)C(=O)c2cc(NS(=O)(=O)c3ccc(Cl)cc3)ccc2O1	-2	27	-0.1
C[C@H]1CN([C@@H](C)CO)C(=O)Cc2cc(NC(=O)c3ccncc3)ccc2O[C@@H]1CN(C)Cc1ccc(C(=O)Nc2ccccc2N)cc1	10	32	-0.023
C[C@H](CO)N1C[C@H](C)[C@H](CN(C)Cc2ccc(-c3ccccc3)cc2)Oc2c(NC(=O)c3ccc(-c4nccs4)cc3)cccc2C1=O	-46	52	0.44
CC(C)S(=O)(=O)c1cscc1N1C(=O)c2ccccc2C1=O	·	·	-0.22
O=C(Oc1ccc(C=Nc2ccc(F)cc2)cc1)c1ccco1	·	·	0.13
COC(=O)c1ccccc1S(=O)(=O)/C(C#N)=C/Nc1nc(C)cc(C)n1	·	·	-0.8
C[C@@H]1CN([C@@H](C)CO)C(=O)Cc2cc(NC(=O)Nc3ccc(C(F)(F)F)cc3)ccc2O[C@@H]1CN(C)Cc1ccc(C(=O)Nc2ccccc2N)cc1	-28	84*	-0.26
C[C@@H]1CN([C@@H](C)CO)C(=O)c2cc(NC(=O)Nc3ccc(C(F)(F)F)cc3)ccc2O[C@@H]1CN(C)Cc1ccc(Cl)c(Cl)c1	-46	75*	0.44
CC(C)=CCc1cc2c(cc1O)O[C@H]1c3ccc(O)c(O)c3OC[C@@H]21	·	·	-0.22
C[C@@H]1CN([C@H](C)CO)C(=O)c2cc(NC(=O)Nc3ccc(C(F)(F)F)cc3)ccc2O[C@H]1CN(C)Cc1ccc2c(c1)OCO2	-19	36	-0.00023
C[C@@H]1CN([C@@H](C)CO)C(=O)Cc2cc(NC(=O)Nc3ccc(C(F)(F)F)cc3)ccc2O[C@@H]1CN(C)S(=O)(=O)c1ccccc1	-11	75*	-0.46
COc1ccc(S(=O)(=O)Nc2ccc3c(c2)CC(=O)N([C@H](C)CO)C[C@@H](C)[C@H](CN(C)Cc2ccc(-c4ccccc4)cc2)O3)cc1	-9	20	-0.24
COc1ccc(-n2nc3ccc(NC(=O)c4ccc(-c5ccccc5)cc4)cc3n2)cc1	·	·	-0.76
SMILES	INS-1E rescue	T cruzi HTS	YB-1 expression
C[C@H]1CN([C@@H](C)CO)C(=O)c2cccc(NC(=O)CCCCCC(=O)Nc3ccccc3N)c2O[C@@H]1CN(C)CC1CC1	19	77*	0.17
C[C@@H]1CCCCO[C@H](CN(C)CC2CCCCC2)[C@@H](C)CN([C@H](C)CO)C(=O)c2cc(NC(=O)Nc3ccccc3)ccc2O1	-14	39	0.094
Cc1ccccc1/C=N/NC(=O)CCCCC(=O)NO	67*	2	0.21
Cc1ccc(S(=O)(=O)N(C)C[C@@H]2Oc3ncc(C#Cc4ccc(C(F)(F)F)cc4)cc3C(=O)N([C@H](C)CO)C[C@@H]2C)cc1	-3	89*	-0.51
Cc1noc(C)c1S(=O)(=O)Nc1ccc2c(c1)CC(=O)N([C@H](C)CO)C[C@H](C)[C@H](CN(C)Cc1ccc(Cl)c(Cl)c1)O2	-10	53	-0.011
C[C@H](CO)N1C[C@H](C)[C@H](CN(C)Cc2ccc(Oc3ccccc3)cc2)Oc2ccc(NC(=O)Nc3cccc4ccccc34)cc2CC1=O	-26	17	-0.29
C[C@@H]1CN([C@H](C)CO)C(=O)Cc2cc(NC(=O)Cc3ccccc3)ccc2O[C@H]1CN(C)Cc1ccc(C(F)(F)F)cc1	-5	70*	-0.1
Cc1ccc(S(=O)(=O)Nc2ccc3c(c2)CC(=O)N([C@@H](C)CO)C[C@@H](C)[C@@H](CN(C)Cc2ccc(C(F)(F)F)cc2)O3)cc1	-31	64*	0.21
C[C@@H]1CCCCO[C@@H](CN(C)C(=O)Nc2ccccc2)[C@@H](C)CN([C@H](C)CO)C(=O)c2cc(NC(=O)C3CCCCC3)ccc2O1	-2	-4	0.12
O=C(O)C12C3CCC4C5C3C1C5(C(=O)O)C42 (centres undefined)	·	·	-0.85
C[C@@H]1CN([C@@H](C)CO)C(=O)c2cccc(NC(=O)c3nc4ccccc4s3)c2O[C@H]1CN(C)CC1CCCCC1	-61	44	-0.031
C[C@@H]1CN([C@H](C)CO)C(=O)Cc2cc(NC(=O)C3CCCCC3)ccc2O[C@H]1CN(C)Cc1ccc(-c2ccccc2)cc1	-27	57*	0.31
C[C@@H]1CN([C@@H](C)CO)C(=O)c2cccc(NC(=O)Nc3ccc(F)cc3)c2O[C@H]1CN(C)Cc1ccc(C(=O)Nc2ccccc2N)cc1	2	73*	-0.079
C[C@H]1CN([C@@H](C)CO)C(=O)Cc2cc(NS(=O)(=O)c3cccs3)ccc2O[C@@H]1CN(C)Cc1ccc(C(=O)Nc2ccccc2N)cc1	-8	46	-0.53
C[C@@H]1CN([C@@H](C)CO)C(=O)c2cc(NC(=O)Nc3ccc(C(F)(F)F)cc3)ccc2O[C@H]1CN(C)S(=O)(=O)c1ccccc1	-28	68*	-0.47
